Like-named read-outs stand apart in the source and are kept apart here.
Key:
[1] = test system: Arabidopsis WT (Col) seedlings; test: RNA-Seq transcriptome analysis; type: in vivo, Arabidopsis thaliana; settings: ten-day-old plants, 50 μM, 3 h
Summary of the method: (§1)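 Ten-day-old WT Col seedlings were mock-treated or exposed to 50 μM ABA or test compound for 3 h, in biological duplicates. Total RNA was sequenced as 50 bp paired-end reads, about 20 million per sample. Reads were mapped to the Arabidopsis gene model and counted per gene, then tested for differential expression. DEGs were subjected to GO analysis.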

PYL1 [2] = biological target: T1, PYL1 (Arabidopsis thaliana, UniProt Q8VZS8); settings: PYL1, literature value; cited from earlier work
T1 sequence (Q8VZS8 1-221): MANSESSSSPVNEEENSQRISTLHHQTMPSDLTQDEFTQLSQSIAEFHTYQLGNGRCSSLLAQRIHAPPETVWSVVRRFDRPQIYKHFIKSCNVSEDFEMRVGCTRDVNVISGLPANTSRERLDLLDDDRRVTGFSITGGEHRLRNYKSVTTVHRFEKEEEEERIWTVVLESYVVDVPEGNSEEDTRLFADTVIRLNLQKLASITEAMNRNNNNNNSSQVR

PYR1 = biological target: T2, PYR1 (Arabidopsis thaliana, UniProt O49686); test: ITC binding to PYR1; settings: PYR1 wild type
T2 sequence (O49686 1-191): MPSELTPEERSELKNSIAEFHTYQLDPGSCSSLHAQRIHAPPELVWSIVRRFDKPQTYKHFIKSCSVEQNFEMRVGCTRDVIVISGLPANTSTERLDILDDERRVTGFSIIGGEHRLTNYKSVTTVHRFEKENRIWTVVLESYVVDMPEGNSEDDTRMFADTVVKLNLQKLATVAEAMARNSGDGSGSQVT
Summary of the method: (§2)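 Full-length N-terminal His6-tagged receptor was expressed in E. coli BL21(DE3) and purified by Ni-NTA, ion exchange and gel filtration, with the tag removed. ITC ran at 25 °C in 25 mM HEPES, 100 mM NaCl, pH 7.5, using degassed ligand dissolved in the same buffer. Final protein was 50–100 μM and ligand 500–1000 μM.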

[3] = test system: HAB1 with PYR1, PYL1, PYL2, PYL3, PYL5, PYL6 and PYL10; test: Phosphatase assay, HAB1 with all seven tested PYLs; type: biochemical, Arabidopsis thaliana; settings: 5 μM ABA
Summary of the method: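 Recombinant His-tagged HAB1 phosphatase activity was measured with a Ser/Thr phosphatase assay system. Receptor:HAB1 was 0.4:0.4 μM (1:1) for PYR1, PYL1, PYL2 and PYL3, and 0.8:0.4 μM (2:1) for PYL5, PYL6 and PYL10. Mixtures were incubated with 5 μM ABA, 50 μM test compound, or both. Three biological replicates were run.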

PYR1 dimer = biological target: T3, PYR1 dimer (Arabidopsis thaliana, UniProt O49686); test: SEC-MALLS protein oligomeric state; settings: 1 mM chemical(s), PYR1 80 μM
T3 sequence (O49686 1-191): T2 sequence (O49686 1-191)
Summary of the method: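 Size exclusion used a Superdex S200 column in 20 mM Tris pH 7.5, 150 mM NaCl, 1 mM β-mercaptoethanol, at 20 °C and 0.5 ml/min. The equilibration buffer held 1 mM ABA, 1 mM test compound, or both. Receptor was injected at 80 μM. Weight-averaged molar mass was calculated from on-line MALLS with a 690 nm laser.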

[4] = test system: Arabidopsis thaliana seeds (WT Col-0 and mutants); test: Seed germination assay; type: in vivo; settings: ABA 1 µM
Summary of the method: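 WT Col-0 and mutant seeds (pyr1/pyl1/pyl2/pyl4, pyl3/pyl7/pyl9/pyl11/pyl12, PYL4 overexpression) were stratified for 4 days. They were sown on half-strength MS agar with 1% sucrose containing 0.05% DMSO, 1 µM ABA, 1 µM test compound, or both. Each treatment used 40 seeds per plate on three plates, at 22 °C under long days. Seeds were scored daily as germinated when green cotyledons appeared.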

PYL1 [5] = biological target: T1, PYL1; test: ITC binding to PYL1
Summary of the method: as §2

[6] = test system: Arabidopsis WT (Col) seedlings; test: GO analysis of DEGs; type: in vivo, Arabidopsis thaliana; settings: unique DEGs
Summary of the method: as §1

seed germination = settings: cited from earlier work

Kd (PYR1) [µM] | inhibition of HAB1 activity [3] [%] | elution volume of PYR1 (PYR1 dimer) [mL] | molecular mass of PYR1 (PYR1 dimer; dimer theoretical 43 kDa) [kDa] | Kd (PYL1 [5]) [µM] | SMILES | number of genes specifically responsive [1] | number of differentially expressed genes (DEGs) induced ([1]; relative to DMSO) | Kd (PYL1 [2]) [µM] | germination rate ([4]; 4OE seeds) | germination phenotype ([4]; 1124 (pyr1/pyl1/pyl2/pyl4) seeds) | germination rate ([4]; 3791112 seeds) | germination rate ([4]; WT seeds) | number of genes involved in seed germination induced (GO:0009845) [6] | activity in inhibiting seed germination relative to ABA (seed germination)
22 | ≥ 70 | 16.02 to 17.05 | 22 ± 2 | 23.5 | CC1=CC(=O)CC(C)(C)[C@@]1(O)/C=C/C(C)=C\C(=O)O [ABA, Abscisic acid] | 2602 | 3366 | ~50 | lower than 30% | ABA insensitive phenotype | lower than 30% | lower than 30% | 28 | 
 |  |  |  |  | N#Cc1c(C2CC2)cc(CC(=O)NC2(C(=O)O)CCCCC2)cc1C1CC1 [opabactin] |  |  |  |  |  |  |  |  | ~ 10 fold
